Assay results gathered from unrelated publications.
Protocols differ between the studies behind these lines.
Cell line: IGROV-1
Effect on: cell growth or viability

SMILES | technique | concentration | time | quantity | result
COc1ccc(C(=O)/C=C/c2cccc3ccccc23)cc1S(N)(=O)=O | SRB |  | 48 h | GI50 | 2300 nM
Cc1cc(C)n(C(=S)[S][Au][PH](CCCCCC[PH]([Au][S]C(=S)n2nc(C)cc2C)(c2ccccc2)c2ccccc2)(c2ccccc2)c2ccccc2)n1 |  |  |  | GI50 | 1190 nM
COc1cccc(Oc2ccccc2NC(=O)CNC(=O)c2cccc3ccccc23)c1 | SRB |  | 48 h | GI50 | 1050 nM
COc1cc2c3cc1Oc1c(OC)c(OC)cc4c1[C@@H](Cc1ccc(O)c(c1)Oc1ccc(cc1)C[C@@H]3N(C)CC2)N(C)CC4 |  |  | 72 h | IC50 | 29600 nM
COc1ccc(-c2ccc(-c3ccc(C(=N)N)nc3)s2)cc1Cl | SRB |  |  | GI50 | 1780 nM
S=C([S][Au-][P+](CCCCCC[P+]([Au-][S]C(=S)n1cccn1)(c1ccccc1)c1ccccc1)(c1ccccc1)c1ccccc1)n1cccn1 |  |  |  | GI50 | 2260 nM
COc1ccc(-c2ccc(-c3ccc(C(=N)N)nc3)s2)cc1 | SRB |  |  | GI50 | 1840 nM
COc1ccc(C(=O)/C=C/c2ccc3c(c2)OCCO3)cc1S(N)(=O)=O | SRB | 10 µM |  | inhibition | 36%
